Published values from different studies.
Compare with care: the assays were run in different laboratories.
Target: Dual specificity protein kinase CLK1 (CLK1, Homo sapiens, UniProt P49759)

SMILES	effect on	mode	method	tested at	measurement	result
C1=C/COCc2cc(ccc2OCCN2CCCC2)Nc2nccc(n2)-c2cccc(c2)COC/1	binding			0.1 µM	remaining binding	27%
CCCCC(=O)Nc1ccc(-c2ccc3ncn(CCC)c(=O)c3c2)cn1	binding		competition with immobilised ligand	0.5 µM	remaining binding	79%
C=CC(=O)N1CCC[C@@H](n2nc(-c3ccc(Oc4ccccc4)cc3)c3c(N)ncnc32)C1	enzyme activity	inhibitor		1 µM	inhibition	23%
C#Cc1cc(-c2cc(Nc3nc(N[C@@H](C)c4ccc(F)cn4)ncc3Cl)n[nH]2)ccc1C=O	enzyme activity	inhibitor		0.2 µM	inhibition	34.2%
C=CC(=O)N1CCC([C@@H]2CCNc3c(C(N)=O)c(-c4ccc(Oc5ccccc5)cc4)nn32)CC1	enzyme activity	inhibitor		1 µM	inhibition	19%
Cc1ccc(NC(=O)c2ccnc(C(F)(F)F)c2)cc1-c1cc(OCCO)nc(N2CCOCC2)c1	binding		competition with immobilised ligand	1 µM	remaining binding	92%
COc1ccc2oc(-c3ccc4nc(N)oc4c3)c/c(=N\c3ccccc3NC(=O)CCN)c2c1	binding			1 µM	remaining binding	94%
Cc1cc(O)c(-c2ccc([C@@H](C)CN(C)C)cc2)c2c1[nH]c(=O)c1sccc12	enzyme activity	inhibitor		0.1 µM	inhibition	-7.55%
CN1CCN(C(=O)c2ccc(NC(=O)Nc3ccc(N(C)c4ccnc(Nc5ccc(CS(C)(=O)=O)cc5)n4)cc3)cc2)CC1	binding		competition with immobilised ligand	1 µM	remaining binding	84%
